Reference: ChEMBL document CHEMBL1125034, “Design and synthesis of 4H-3,1-benzoxazin-4-ones as potent alternate substrate inhibitors of human leukocyte elastase” (J Med Chem, 1990)

Experiments:
[1] = Alkaline hydrolysis rate of the compound; type: ADME
Method in brief: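 Alkaline hydrolysis rate constants measured at several pH values at 25 °C. Loss of the long-wavelength UV chromophore (λmax typically 300-345 nm) was followed by spectrophotometer.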

Neutrophil elastase = target: T1, Neutrophil elastase (Homo sapiens, UniProt P08246); assay: Inhibition of human leukocyte elastase
T1 sequence (P08246 whole entry): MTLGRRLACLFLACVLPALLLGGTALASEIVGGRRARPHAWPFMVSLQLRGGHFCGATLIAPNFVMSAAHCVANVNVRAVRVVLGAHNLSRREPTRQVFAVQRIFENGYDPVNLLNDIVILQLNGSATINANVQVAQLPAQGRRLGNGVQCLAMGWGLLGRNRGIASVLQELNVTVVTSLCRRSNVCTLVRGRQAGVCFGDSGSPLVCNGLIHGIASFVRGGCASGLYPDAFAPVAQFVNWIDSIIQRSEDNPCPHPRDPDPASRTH

[2] = target: T2, Neutrophil elastase (Homo sapiens) (UniProt P08246); assay: Component acylation rate constant for interaction with human leukocyte elastase
T2 sequence (whole entry): T1 sequence (P08246 whole entry)

[3] = target: T2, Neutrophil elastase (Homo sapiens); assay: Component deacylation rate constant for interaction with human leukocyte elastase
[4] = Partition coefficient (logD7.4); type: physicochemical; conditions: octanol/water, pH 7.4

Row | Log kOH- [1] | Ki (Neutrophil elastase) | Log kon [2] | Log koff [3] | logD [4] | SMILES
1 | 0.39 | 1350 nM | 4.1 | -1.77 | – | CCCNC(=O)Nc1ccc2c(=O)oc(NC(C)C)nc2c1
2 | -0.42 | 38 nM | 4.32 | -3.1 | – | COc1cc(C)c2c(=O)oc(NC(C)C)nc2c1
3 | -0.44 | 646 nM | 3.45 | -2.74 | 1.7 | CCCCNc1nc2cc(N)ccc2c(=O)o1
4 | 3.09 | 537 nM | 4 | – | – | Cc1cccc2c(=O)oc(C(F)(F)F)nc12
5 | – | 724 nM | 3.89 | -2.25 | – | CCC(CC)Nc1nc2cccc(C)c2c(=O)o1
6 | 1.79 | 9550 nM | 4 | – | – | O=c1oc(-c2ccccc2)nc2ccccc12
7 | – | 741 nM | 3.7 | -2.43 | – | CCCC(C)Nc1nc2cccc(C)c2c(=O)o1 (stereo not given)
8 | 3.14 | 28.8 nM | 5.11 | -2.43 | 2.9 | Cc1cccc2nc(C(F)(F)F)oc(=O)c12
9 | 1.13 | 170 nM | 3.36 | -3.41 | 3.2 | COC(=O)[C@H](CC(C)C)Nc1nc2ccccc2c(=O)o1
10 | 1.58 | 0.933 nM | 6.18 | -2.85 | 3.6 | CCSc1nc2cccc(C)c2c(=O)o1
11 | -1.09 | 77.6 nM | 2.36 | -4.75 | – | Cc1cc(N)cc2nc(NC(C)C)oc(=O)c12
12 | 1.31 | 871 nM | 3.41 | -2.65 | – | CCOC(=O)[C@H](C)Nc1nc2ccccc2c(=O)o1
13 | – | 1000 nM | 4.38 | -1.62 | – | CCc1cccc2c(=O)oc(NC(C)C)nc12
14 | 1.28 | 447 nM | 3.28 | -3.07 | 0.3 | COC(=O)[C@H](Cc1ccc(O)cc1)Nc1nc2ccccc2c(=O)o1
15 | – | – | 4.75 | -3.47 | – | CCCNc1nc2cccc(C)c2c(=O)o1
16 | 2.01 | 28.2 nM | 6.3 | – | – | CCSc1nc2c(C)cccc2c(=O)o1
17 | 1.26 | 316 nM | 3.08 | -3.42 | – | NC(=O)[C@H](Cc1ccccc1)Nc1nc2ccccc2c(=O)o1
18 | -0.57 | 4570 nM | 2.43 | -2.91 | – | CCCCN(CCCC)c1nc2ccccc2c(=O)o1
19 | -0.23 | 5.89 nM | 3.41 | -4.82 | – | Cc1cc(C)c2c(=O)oc(NC(C)C)nc2c1
20 | 1.41 | 0.191 nM | 5.54 | -4.18 | – | C/C=C/c1cccc2nc(OCC)oc(=O)c12
21 | 1.32 | 66.1 nM | 4.32 | -2.86 | – | COC(=O)C(CC(C)C)Nc1nc2ccccc2c(=O)o1 (stereo not given)
22 | 1.3 | 550 nM | – | – | -0.3 | CC(C)NC(=O)[C@H](CCC(N)=O)Nc1nc2ccccc2c(=O)o1

Row | Log kOH- [1] | Ki (Neutrophil elastase) | Log kon [2] | Log koff [3] | logD [4] | SMILES
23 | -1.08 | 115 nM | – | – | 1.6 | CCc1cc(N)cc2nc(N3CCCC3C(=O)N[C@@H](CC(C)C)C(N)=O)oc(=O)c12 (stereo not given in full)
24 | 1.32 | 37.2 nM | 4.58 | -2.85 | 3.2 | COC(=O)[C@@H](CC(C)C)Nc1nc2ccccc2c(=O)o1
25 | -1.26 | 17 nM | – | – | 1.6 | CCc1cc(N)cc2nc(NC(C)C)oc(=O)c12
26 | 1.18 | 7410 nM | – | – | 2.1 | Cc1nc2c(C)cccc2c(=O)o1
27 | 0.69 | 182 nM | – | – | 3.2 | CCc1ccc2c(=O)oc(NC(C)C)nc2c1
28 | 1.36 | 34700 nM | – | – | 1.8 | Cc1ccc2nc(C)oc(=O)c2c1
29 | 0.41 | 158000 nM | – | – | 3.1 | COc1cccc2nc(Nc3ccccc3)oc(=O)c12
30 | 2.61 | 7940 nM | 3.3 | – | – | Cc1nc2c(N)cccc2c(=O)o1
31 | 1.69 | 4790 nM | – | – | 1.3 | Cc1nc2ccccc2c(=O)o1
32 | 1.26 | 20.9 nM | 4.04 | -3.64 | 0.8 | CC(C)C[C@H](NC(=O)[C@@H]1CCCN1c1nc2ccccc2c(=O)o1)C(=O)NCC(N)=O
33 | 2.24 | 1450 nM | 4 | – | – | CCSc1nc2ccc(NC(C)=O)cc2c(=O)o1
34 | -0.18 | 1260 nM | – | – | 4 | COC(=O)[C@H](CC(C)C)Nc1nc2cc(C)cc(C)c2c(=O)o1
35 | – | 661 nM | 2.05 | -4.13 | – | CCC(C)CNc1nc2cccc(C)c2c(=O)o1 (stereo not given)
36 | 1.9 | 1.41 nM | 5.4 | -3.45 | – | CSc1nc2cccc(C)c2c(=O)o1
37 | -0.1 | 4.9 nM | 3.46 | -4.85 | – | CCOc1nc2cc(N(C)C)ccc2c(=O)o1
38 | 0.96 | 2140 nM | 3.76 | -1.91 | – | COc1cc2nc(SCc3ccccc3)oc(=O)c2cc1OC
39 | 1.21 | 18600 nM | – | – | 2.3 | CCOC(=O)CCCNc1nc2ccccc2c(=O)o1
40 | 1.39 | 46.8 nM | – | – | 2.6 | COC(=O)C(Nc1nc2ccccc2c(=O)o1)c1ccccc1 (stereo not given)
41 | -0.54 | 10 nM | – | – | 2.7 | CCOc1nc2cc(N)cc(CC)c2c(=O)o1
42 | 1.31 | 1100 nM | 3.84 | -2.12 | – | COc1cc2nc(SCc3c[nH]cn3)oc(=O)c2cc1OC
43 | 0.54 | – | 3.69 | -0.82 | 2.3 | CNc1nc2cccc(C)c2c(=O)o1
44 | 1.21 | – | 4.77 | -2.51 | 2.4 | CC(C)Nc1nc2ccccc2c(=O)o1

Row | Log kOH- [1] | Ki (Neutrophil elastase) | Log kon [2] | Log koff [3] | logD [4] | SMILES
45 | 2.33 | 39.8 nM | – | – | 3.6 | O=c1oc(SCc2ccccc2)nc2ccccc12
46 | 1.17 | 0.229 nM | 5.49 | -4.15 | – | CCCc1cccc2nc(OCC)oc(=O)c12
47 | 2.5 | 0.468 nM | 7 | -2.33 | – | CCOc1nc2cccc(C(Br)Br)c2c(=O)o1
48 | 0.68 | 6460 nM | 2.18 | -3.01 | – | CC(C)CN(CC(C)C)c1nc2ccccc2c(=O)o1
49 | 1.1 | 1200 nM | 5 | – | – | CCSc1nc2cc(OC)c(OC)cc2c(=O)o1
50 | – | 1.58 nM | 3.85 | -4.95 | – | Cc1cccc2nc(OCC(C)C)oc(=O)c12
51 | -2 | 282 nM | 2.81 | -3.74 | – | CCCc1cc(N(C)C)cc2nc(NC(C)C)oc(=O)c12
52 | 1.15 | 1700 nM | 3.05 | -2.72 | 3.2 | O=c1oc(NCCc2ccccc2)nc2ccccc12
53 | 1.23 | 37.2 nM | 4.16 | -3.27 | 1.2 | NC(=O)[C@H](Cc1ccccc1)NC(=O)[C@@H]1CCCN1c1nc2ccccc2c(=O)o1
54 | 0.38 | – | 5.11 | -3.27 | 3.8 | CCCCNc1nc2cccc(CC)c2c(=O)o1
55 | – | 2570 nM | 4.3 | – | – | CC(C)Cc1nc2ccccc2c(=O)o1
56 | 1.32 | 214 nM | – | – | 2.6 | CC[C@H](C)[C@H](Nc1nc2ccccc2c(=O)o1)C(=O)OC
57 | 1.27 | 21.4 nM | 4.18 | -3.49 | 1 | CC(C)C[C@H](NC(=O)C1CCCN1c1nc2ccccc2c(=O)o1)C(N)=O (stereo not given in full)
58 | 0.92 | 148 nM | – | – | 1.2 | CC(=O)Nc1ccc2c(=O)oc(NC(C)C)nc2c1
59 | 1.36 | 1230 nM | – | – | 2 | Nc1ccc(CNc2nc3ccccc3c(=O)o2)cc1
60 | 1.45 | 2140 nM | – | – | 0.2 | CC(C)NC(=O)[C@H](CC(N)=O)Nc1nc2ccccc2c(=O)o1
61 | -0.74 | 479 nM | 3 | -3.32 | – | CC(C)Nc1nc2cc(N(C)C)ccc2c(=O)o1
62 | 1.86 | 7590 nM | 2.24 | -2.88 | – | CC(=O)NCc1nc2ccccc2c(=O)o1
63 | 0.59 | 251 nM | – | – | 3.7 | COC(=O)[C@H](CC(C)C)Nc1nc2cccc(C)c2c(=O)o1
64 | -1.61 | 1260 nM | 2.01 | -3.89 | – | Cc1cc(N(C)C)cc2nc(NC(C)C)oc(=O)c12
65 | 2.75 | 30.9 nM | – | – | 2.9 | Cc1cccc2nc(C(F)(F)C(F)(F)C(F)(F)F)oc(=O)c12

Row | SMILES | Log kOH- [1] | Ki (Neutrophil elastase) | Log kon [2] | Log koff [3] | logD [4]
66 | O=C(c1nc2ccccc2c(=O)o1)[C@@H]1CCCN1 | 1.69 | 1120 nM | 2.95 | -3 | –
